Measured values gathered from unrelated publications.
Target: Non-receptor tyrosine-protein kinase TNK1 (TNK1, Homo sapiens, UniProt Q13470)
Sequence (Q13470 1-666, as in one of the studies): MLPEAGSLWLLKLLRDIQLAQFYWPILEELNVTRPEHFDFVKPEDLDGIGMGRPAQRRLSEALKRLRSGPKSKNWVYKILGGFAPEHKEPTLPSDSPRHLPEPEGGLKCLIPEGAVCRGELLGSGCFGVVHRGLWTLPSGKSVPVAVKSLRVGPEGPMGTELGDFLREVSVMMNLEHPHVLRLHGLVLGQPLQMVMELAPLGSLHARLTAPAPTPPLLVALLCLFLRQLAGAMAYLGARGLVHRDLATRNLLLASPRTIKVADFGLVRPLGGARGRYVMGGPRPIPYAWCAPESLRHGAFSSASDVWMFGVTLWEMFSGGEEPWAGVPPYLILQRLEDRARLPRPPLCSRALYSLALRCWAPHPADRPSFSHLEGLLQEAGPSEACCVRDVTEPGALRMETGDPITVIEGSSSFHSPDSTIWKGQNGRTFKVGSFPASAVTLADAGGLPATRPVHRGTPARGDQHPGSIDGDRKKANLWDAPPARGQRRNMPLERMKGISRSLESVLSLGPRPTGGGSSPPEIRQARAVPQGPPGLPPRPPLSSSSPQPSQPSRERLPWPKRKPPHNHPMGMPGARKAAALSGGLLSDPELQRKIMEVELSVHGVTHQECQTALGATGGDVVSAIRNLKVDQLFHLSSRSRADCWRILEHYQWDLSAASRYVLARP

SMILES | effect on | method | tested at | remaining binding [%]
N[C@H]1CCN(c2nccc(-c3cnn4ncccc34)n2)C1 | binding |  | 1 µM | 0
O=C(c1ccc(Nc2ncc(Cl)c(-c3ccc(Cl)s3)n2)cc1)N1CCC(N2CCCC2)CC1 | binding | competition with immobilised ligand | 1 µM | 13
C[C@H]1CCN(c2nccc(-c3cnn4ncccc34)n2)C1 | binding |  | 1 µM | 100
c1cncc(-c2cccc(Nc3nccc(NC4CCCCC4)n3)c2)c1 | binding | competition with immobilised ligand | 10 µM | 40
COc1ncc2cc3ccccc3nc2c1C#N | cell-free assay | competition with immobilised ligand | 5 µM | 100
CNC(=O)c1ccc(Nc2ncc(C(F)(F)F)c(NCc3nccnc3N(C)S(C)(=O)=O)n2)cc1 | cell-free assay | competition with immobilised ligand | 0.1 µM | 100
COc1cc(C(=O)N2CCC(N3CCN(C)CC3)CC2)ccc1Nc1ncc2c(n1)N(C)c1ccccc1C(=O)N2C | binding | competition with immobilised ligand | 10 µM | 2.8
CN(C)c1nccc(-c2cnc3ncccn23)n1 | binding |  | 1 µM | 100
O=C(NCC1CCOCC1)c1n[nH]cc1NC(=O)c1c(F)cccc1F | binding | competition with immobilised ligand | 1 µM | 98
C=CC(=O)N1CCC(C(=O)NCC(=O)N2CCN(c3nc(-c4cnc(N)nc4C(F)F)nc(N4CCOCC4)n3)CC2)CC1 | binding | competition with immobilised ligand | 1 µM | 83
Cc1noc([C@H]2C[C@@H](c3ccc(C(F)(F)F)cc3)CN(C(=O)N3CCS(=O)(=O)C3)C2)n1 | cell-free assay | competition with immobilised ligand | 1 µM | 100
O=C(c1ccc(Nc2nccc(-c3cc4ccccc4s3)n2)cc1)N1CCC(N2CCCC2)CC1 | binding | competition with immobilised ligand | 1 µM | 27
COc1cc(-c2cn(C3CCc4c(F)cccc4N(CC(F)(F)F)C3=O)nn2)ccc1-n1cnc(C)c1 (stereo not shown) | cell-free assay | competition with immobilised ligand | 1 µM | 100
O=C(NCCCN1CCOCC1)c1ccc(Nc2nccc(-c3cc4ccccc4s3)n2)cc1 | binding | competition with immobilised ligand | 1 µM | 41
Cc1c(C(=O)O)cc(-c2ccc(C3CCNCC3)cc2)c2ccc(-c3ccc(C(F)(F)F)cc3)cc12 | binding | competition with immobilised ligand | 1 µM | 100
Cc1cnn2ncc(-c3ccnc(N(C)C)n3)c2c1 | binding |  | 1 µM | 98
CN1CCN(c2cnc3c(C4CCN(C(=O)c5ccc(OC(F)(F)F)cc5N)CC4)ncnc3c2)CC1 | cell-free assay | competition with immobilised ligand | 1 µM | 100
c1cnn2ncc(-c3ccnc(N4CCC45COC5)n3)c2c1 | binding |  | 1 µM | 100
Cn1cc(Cl)c2c(Oc3c(F)cc(Nc4cc(Cl)nc(N)n4)cc3F)ccnc21 | cell-free assay | competition with immobilised ligand | 0.1 µM | 100
CN(c1nccc(-c2cnn3ncccc23)n1)C1CC1 | binding |  | 1 µM | 84
Cc1c[nH]c2nccc(Oc3c(F)cc(Nc4cc(Cl)nc(N)n4)cc3F)c12 | cell-free assay | competition with immobilised ligand | 0.1 µM | 100
CNC(=O)[C@@H]1CC[C@@H](n2c(-c3ccc4cnccc4c3)nc3ccc(C(=O)NCc4cccc(C(N)=O)c4)cc32)C1 | binding | competition with immobilised ligand | 1 µM | 97
